The results in this text go back to the array DNA melting data of Ke et al. (doi:10.1101/2024.01.08.574731).

Data set [1] in a line: melting temperature; fluorescence melt of hairpins on a sequencing array, two-state fit, raised by 9.35 °C to match UV melts. As to conditions: sodium 0.088 M. The procedure, abridged: (§1)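 Cy3 signals were normalised both to pre-quench Cy3 and to control constructs. They came from library hairpins carrying annealed Cy3 and quencher oligos on a sequenced MiSeq flow cell, imaged in 50 mM Na-HEPES pH 8.0, 25 mM NaCl, in 2.5 °C steps up to 60 °C. Bootstrapped two-state fits gave melting temperature and folding enthalpy, and four replicates were combined by inverse variance. Fitted temperatures were then raised by 9.35 °C to match UV melts.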

The nature of data set [2]: folding enthalpy; higher = less favourable; fluorescence melt of hairpins on a sequencing array, two-state fit. To be noted: sodium 0.088 M. The essentials:
as §1

Take GCCGACGAAAGTCTGGGC ((((((....)))..))): in data set [1], the Tm came to 54.6 °C. Moreover, the folding enthalpy in data set [2] was -27.6 kcal/mol.

In the case of GCCGACGGAAACGCCGAC (.((.((....)).)).), the Tm in data set [1] came to 36.4 °C. Besides, in data set [2], the folding enthalpy was -16.7 kcal/mol.

As for GCCGACGGAAACGCCGGC ((((.((....)).)))), the Tm in data set [1] came to 63 °C. Besides, the folding enthalpy in data set [2] was -38.7 kcal/mol.

GCCGACGGAAACGTCGAC (.(((((....))))).): in data set [1], the Tm stood at 55.4 °C. The folding enthalpy in data set [2] is -14.9 kcal/mol.

For the sequence GCCGAGCGAAAGCACCGC ((.(.((....)).).)), the Tm in data set [1] was 38.5 °C. Besides, the folding enthalpy in data set [2] is -14.1 kcal/mol.

Take GCCGAGCGAAAGCACTGC ((.(.((....)).).)): in data set [1], the Tm amounted to 36.4 °C. Moreover, in data set [2], the folding enthalpy was -18.8 kcal/mol.

Turning to GCCGAGCGAAAGCGCCGC ((.(.((....)).).)), the Tm in data set [1] is 41.9 °C. For the same sequence, in data set [2], the folding enthalpy was -12 kcal/mol.

For the sequence GCCGAGCGAAAGCTATGC ((..(((....)))..)), the Tm in data set [1] worked out at 38.8 °C. Further, the folding enthalpy in data set [2] was -12.5 kcal/mol.

As for GCCGAGGGAAACCTCGAC (.(((((....))))).), in data set [1], the Tm is 49.5 °C. Moreover, in data set [2], the folding enthalpy was -14.1 kcal/mol.

In the case of GCCGATACGAAAGTAGGC (((..(((....)))))), in data set [1], the Tm came to 49.3 °C. In addition, the folding enthalpy in data set [2] was -33 kcal/mol.

For the sequence GCCGATCGAAAGATAGGC (((.(((....))).))), the Tm in data set [1] was found to be 61 °C. Also, the folding enthalpy in data set [2] is -41 kcal/mol.

On to GCCGATCGAAAGATGGC (((.(((....)))))), for which, in data set [1], the Tm came to 54.5 °C. The folding enthalpy in data set [2] was -26.7 kcal/mol.

With GCCGATCGAAAGATGGGC (((.(((....))).))), the Tm in data set [1] worked out at 55.9 °C. The folding enthalpy in data set [2] was -40.4 kcal/mol.

As for GCCGATCGAAAGATTGGC (((.(((....))).))), the Tm in data set [1] came to 61.1 °C. Also, in data set [2], the folding enthalpy was -45.5 kcal/mol.

As for GCCGATTCGAAAGAAGGC (((..(((....)))))), the Tm in data set [1] is 43.2 °C. In addition, the folding enthalpy in data set [2] is -28.9 kcal/mol.

Consider GCCGCCGAAAGGCACGGC ((((((....)))..))), for which the Tm in data set [1] is 62.6 °C. Further, the folding enthalpy in data set [2] is -16.7 kcal/mol.

For GCCGCCGAAAGGCTCGGC ((((((....)))..))), in data set [1], the Tm was 56.7 °C. For the same sequence, the folding enthalpy in data set [2] is -17.6 kcal/mol.

Regarding GCCGCCGGAAACGACGGC ((((.((....)).)))), the Tm in data set [1] was 67 °C. Also, the folding enthalpy in data set [2] is -33.7 kcal/mol.

Take GCCGCCGGAAACGGCAGC ((.((((....)))).)): the Tm in data set [1] is 59.1 °C. Besides, in data set [2], the folding enthalpy was -15.9 kcal/mol.

GCCGCCGGAAACGGCGAC (.(((((....))))).): the Tm in data set [1] turned out to be 60.9 °C. The folding enthalpy in data set [2] is -10.6 kcal/mol.

Consider GCCGCCTCGAAAGAGGGC (((..(((....)))))), for which, in data set [1], the Tm amounted to 51.1 °C. Further, the folding enthalpy in data set [2] was -8.74 kcal/mol.

As to GCCGCGACGAAAGTCGGC (((..(((....)))))), the Tm in data set [1] turned out to be 62.4 °C. In addition, the folding enthalpy in data set [2] is -9.47 kcal/mol.

For the sequence GCCGCGCCGAAAGGCGGC (((..(((....)))))), in data set [1], the Tm worked out at 67.6 °C. Besides, the folding enthalpy in data set [2] was -9.11 kcal/mol.

In the case of GCCGCGCGAAAGCCCAGC ((.(.((....)).).)), in data set [1], the Tm was determined as 29.9 °C. Besides, the folding enthalpy in data set [2] is -12.7 kcal/mol.

On to GCCGCGCGAAAGCCTGGC (((..((....))..))), for which the Tm in data set [1] was 53.8 °C. The folding enthalpy in data set [2] is -17.5 kcal/mol.

With GCCGCGCGAAAGCGCTGC ((.((((....)))).)), the Tm in data set [1] was 61.5 °C. Further, the folding enthalpy in data set [2] was -16.6 kcal/mol.

Consider GCCGCGCGAAAGCTAGGC (((..((....))..))), for which, in data set [1], the Tm turned out to be 62.5 °C. The folding enthalpy in data set [2] was -28.2 kcal/mol.

On to GCCGCGGGAAACCGCAGC ((.((((....)))).)), for which the Tm in data set [1] stood at 59.3 °C. The folding enthalpy in data set [2] is -16.9 kcal/mol.

For the sequence GCCGCGTCGAAAGACGGC (((..(((....)))))), in data set [1], the Tm was found to be 56.9 °C. The folding enthalpy in data set [2] is -9.58 kcal/mol.

GCCGCTACGAAAGTAGGC (((..(((....)))))): the Tm in data set [1] is 51 °C. Further, in data set [2], the folding enthalpy was -18 kcal/mol.

Turning to GCCGCTGGAAACGGTGGC (((.(.(....).).))), the Tm in data set [1] amounted to 51.7 °C. The folding enthalpy in data set [2] was -44.9 kcal/mol.

As to GCCGGAACGAAAGTTGGC (((..(((....)))))), the Tm in data set [1] turned out to be 47.4 °C. The folding enthalpy in data set [2] was -24.3 kcal/mol.

Turning to GCCGGAGCGAAAGCTGGC (((..(((....)))))), the Tm in data set [1] worked out at 55.4 °C. In addition, in data set [2], the folding enthalpy was -21.6 kcal/mol.

In the case of GCCGGAGGAAACTCCAGC ((.((((....)))).)), the Tm in data set [1] came out at 40.9 °C. Moreover, the folding enthalpy in data set [2] was -23.8 kcal/mol.

As to GCCGGAGGAAACTTCGGC ((((.((....)).)))), the Tm in data set [1] is 56.3 °C. The folding enthalpy in data set [2] was -38.6 kcal/mol.

With GCCGGCGAAAGCCACGGC ((((((....)))..))), the Tm in data set [1] is 63.4 °C. Moreover, in data set [2], the folding enthalpy was -21.5 kcal/mol.

For GCCGGCGAAAGCCTTGGC ((((((....)))..))), the Tm in data set [1] stood at 54.8 °C. The folding enthalpy in data set [2] was -20.8 kcal/mol.
